Assay results reported in ChEMBL document CHEMBL2169868, “Flavone-based novel antidiabetic and antidyslipidemic agents” (J Med Chem, 2012).

Legend:
[1] = Mean residence time in Sprague-Dawley rat at 2.5 mg/kg, iv by LC-MS/MS method; type: ADME, organism-based; parameters: dose 2.5 mg/kg, route intravenous; settings: in vivo
In short: (§1)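 Male Sprague−Dawley rats given a single 2.5 mg/kg iv dose; one formulation was DMF/PG/water (2:4:4), 0.2 μ filtered. Blood drawn from 0.08 to 48 h. Plasma assayed by LC-MS/MS with linear range 0.78−400 ng/mL.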

[2] = Plasma clearance in Sprague-Dawley rat at 2.5 mg/kg, iv by LC-MS/MS method; type: ADME, organism-based; parameters: dose 2.5 mg/kg, route intravenous; in short: as §1
[3] = Tmax in Sprague-Dawley rat at 25 mg/kg, po by LC-MS/MS method; type: ADME, organism-based; parameters: dose 25 mg/kg, route oral; settings: in vivo
In short: (§2)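 Male Sprague−Dawley rats given a single 25 mg/kg oral dose (aqueous 0.5% methyl cellulose suspension for one compound). Blood drawn from 0.08 to 48 h. LC-MS/MS, linear range 0.78−400 ng/mL.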

[4] = Cmax in Sprague-Dawley rat at 2.5 mg/kg, iv by LC-MS/MS method; type: ADME, organism-based; parameters: dose 2.5 mg/kg, route intravenous; settings: in vivo; in short: as §1
[5] = Cmax in Sprague-Dawley rat at 25 mg/kg, po by LC-MS/MS method; type: ADME, organism-based; parameters: dose 25 mg/kg, route oral; settings: in vivo; in short: as §2
Syrian golden hamster [6] = assay: Reduction in body weight in high fructose and high-fat diet fed dyslipidemic Syrian golden hamster model at 10 mg/kg/day, po for 7 days; type: functional, Mesocricetus auratus; parameters: scale not given: the % may be the effect or the level left
In short: (§3)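 HFD-fed Syrian golden hamsters, six per group, fed a high-fructose diet. Oral dosing in 1% gum acacia for 7 days. Sham group received vehicle. Plasma TG was measured and body weight tracked. Results given as % change versus HFD control.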

Syrian golden hamster [7] = assay: Reduction in body weight in high fructose and high-fat diet fed dyslipidemic Syrian golden hamster model at 100 mg/kg/day, po for 7 days; type: functional, Mesocricetus auratus; parameters: scale not given: the % may be the effect or the level left; in short: as §3
Syrian golden hamster [8] = assay: Antidyslipidemic activity in high fructose and high-fat diet fed dyslipidemic Syrian golden hamster model assessed as reduction in NEFA level at 100 mg/kg/day, po for 7 days; type: functional, Mesocricetus auratus; parameters: scale not given: the % may be the effect or the level left
In short: (§4)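 Syrian golden hamsters fed high-fructose high-fat diet; oral dosing in 1% gum acacia at 10, 30, 100 mg/kg (or 25 mg/kg) for 7 days, sham control given vehicle; plasma TG, cholesterol, LDL-C, HDL-C, glycerol and NEFA (kits), lipoprotein lipase activity and body weight; % change versus HFD control, six hamsters per group.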

Syrian golden hamster [9] = assay: Antidyslipidemic activity in high fructose and high-fat diet fed dyslipidemic Syrian golden hamster model assessed as reduction in cholesterol level at 100 mg/kg/day, po for 7 days; type: functional, Mesocricetus auratus; parameters: scale not given: the % may be the effect or the level left; in short: as §4
Syrian golden hamster [10] = assay: Antidyslipidemic activity in high fructose and high-fat diet fed dyslipidemic Syrian golden hamster model assessed as reduction in triglyceride level at 100 mg/kg/day, po for 7 days; type: functional, Mesocricetus auratus; parameters: scale not given: the % may be the effect or the level left; in short: as §3
Syrian golden hamster [11] = assay: Antidyslipidemic activity in high fructose and high-fat diet fed dyslipidemic Syrian golden hamster model assessed as reduction in triglyceride level at 30 mg/kg/day, po for 7 day, po; type: functional, Mesocricetus auratus; parameters: scale not given: the % may be the effect or the level left; in short: as §3
Syrian golden hamster [12] = assay: Antidyslipidemic activity in high fructose and high-fat diet fed dyslipidemic Syrian golden hamster model assessed as increase in lipoprotein lipase level at 10 mg/kg/day, po for 7 day, po; type: functional, Mesocricetus auratus; in short: as §4
Syrian golden hamster [13] = assay: Antidyslipidemic activity in high fructose and high-fat diet fed dyslipidemic Syrian golden hamster model assessed as increase in HDL-cholesterol level at 10 mg/kg/day, po for 7 day, po; type: functional, Mesocricetus auratus; in short: as §4
Syrian golden hamster [14] = assay: Antidyslipidemic activity in high fructose and high-fat diet fed dyslipidemic Syrian golden hamster model assessed as reduction in LDL-cholesterol level at 10 mg/kg/day, po for 7 day, po; type: functional, Mesocricetus auratus; parameters: scale not given: the % may be the effect or the level left; in short: as §4
Syrian golden hamster [15] = assay: Antidyslipidemic activity in high fructose and high-fat diet fed dyslipidemic Syrian golden hamster model assessed as reduction in LDL-cholesterol level at 10 to 100 mg/kg/day for 7 days; type: functional, organism-based; settings: Mesocricetus auratus; in short: as §4
Syrian golden hamster [16] = assay: Antidyslipidemic activity in high fructose and high-fat diet fed dyslipidemic Syrian golden hamster model assessed as reduction in triglyceride level at 10 to 100 mg/kg/day for 7 days; type: functional, organism-based; settings: Mesocricetus auratus; in short: as §4
Syrian golden hamster [17] = assay: Antidyslipidemic activity in high fructose and high-fat diet fed dyslipidemic Syrian golden hamster model assessed as reduction in body weight at 25 mg/kg/day for 7 days; type: functional, Mesocricetus auratus; parameters: scale not given: the % may be the effect or the level left; in short: as §4
Syrian golden hamster [18] = assay: Antidyslipidemic activity in high fructose and high-fat diet fed dyslipidemic Syrian golden hamster model assessed as reduction in LDL-cholesterol level at 25 mg/kg/day for 7 days; type: functional, Mesocricetus auratus; parameters: scale not given: the % may be the effect or the level left; in short: as §4
Mus musculus [19] = assay: Antidiabetic activity in diabetic C57BL/KsJ db/db mouse model assessed as reduction in postprandial glucose level in hyperglycemia at 1 mg/kg, po measured 2 hrs post dose; type: functional; parameters: scale not given: the % may be the effect or the level left
In short: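 db/db mice (C57BL/KsJ, 12−18 weeks, 40−50 g; selected by glucose 200−350 mg/dL) dosed orally daily for 10 consecutive days at 1, 3, 10, 25 or 50 mg/kg; postprandial blood glucose profile recorded on day 6 with food access interrupted; mean % change versus vehicle in 5 animals per group; Student t test.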

Mus musculus [20] = assay: Antidiabetic activity in diabetic C57BL/KsJ db/db mouse model assessed as improvement in glucose tolerance in hyperglycemia at 100 mg/kg, po measured 2 hrs post dose; type: functional
Mus musculus [21] = assay: Antidiabetic activity in diabetic C57BL/KsJ db/db mouse model assessed as improvement in glucose tolerance in hyperglycemia at 25 mg/kg, po measured 2 hrs post dose; type: functional
Mus musculus [22] = assay: Antidiabetic activity in diabetic C57BL/KsJ db/db mouse model assessed as improvement in glucose tolerance in hyperglycemia at 1 mg/kg, po measured 2 hrs post dose; type: functional
Mus musculus [23] = assay: Reduction in body weight in diabetic C57BL/KsJ db/db mouse model in hyperglycemia at 25 mg/kg, po qd for 10 days relative to untreated control; type: functional; parameters: scale not given: the % may be the effect or the level left
In short: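 db/db mice (C57BL/KsJ, 12−18 weeks, 40−50 g, glucose 200−350 mg/dL), housed at 23 ± 2.0 °C on a 12 h light cycle. Oral dosing daily for 10 days. Blood glucose checked each morning through day 9. Body weight recorded daily from day 1 to day 10. Mean % change versus vehicle, 5 mice per group; Student t test.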

Mus musculus [24] = assay: Antidyslipidemic activity in diabetic C57BL/KsJ db/db mouse model assessed as increase in plasma HDL-C/cholesterol ratio at 25 mg/kg, po qd for 10 days; type: functional
In short: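 db/db mice (blood glucose 200−350, TG 170−250, cholesterol 170−250, HDL-C 32−40 mg/dL) dosed orally at 25 mg/kg daily for 10 days; retro-orbital blood taken on day 11 for plasma TG, cholesterol and HDL-C (and HDL-C/CHOL ratio); mean % change versus vehicle control, 5 mice per group; Student t test.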

[25] = Oral bioavailability in Sprague-Dawley rat at 25 mg/kg by LC-MS/MS method; type: ADME, organism-based; settings: in vivo; in short: as §2
[26] = Elimination half life in Sprague-Dawley rat at 25 mg/kg, po by LC-MS/MS method; type: ADME, organism-based; parameters: dose 25 mg/kg, route oral; settings: in vivo, read-out: beta t1/2 (converted); in short: as §2
[27] = Volume of distribution in Sprague-Dawley rat at 2.5 mg/kg, iv by LC-MS/MS method; type: ADME, organism-based; parameters: dose 2.5 mg/kg, route intravenous; settings: in vivo; in short: as §1
Rattus norvegicus = assay: AUC in Sprague-Dawley rat at 25 mg/kg, po by LC-MS/MS method; settings: in vivo
Mus musculus [28] = assay: Antidiabetic activity in diabetic C57BL/KsJ db/db mouse model assessed as reduction in postprandial glucose level in hyperglycemia at 50 mg/kg, po measured 2 hrs post dose; parameters: scale not given: the % may be the effect or the level left

CC(C)(C)NC[C@H](O)COc1ccc2c(=O)cc(-c3cc(OCc4ccccc4)cc(OCc4ccccc4)c3)oc2c1
MRT [1]: 13.5 h
clearance [2]: 62 mL/min/kg
Tmax [3]: 8 h
Cmax [4]: 523 ng/mL
Cmax [5]: 70.3 ng/mL
Activity (Syrian golden hamster [6]): 7.38%
Activity (Syrian golden hamster [7]): 12.5%
Activity (Syrian golden hamster [8]): 59.1%
Activity (Syrian golden hamster [9]): 50.7%
Activity (Syrian golden hamster [10]): 76.3%
Activity (Syrian golden hamster [11]): 39.8%
Activity (Syrian golden hamster [12]): 13.2%
Activity (Syrian golden hamster [13]): 9.37%
Activity (Syrian golden hamster [14]): 21.1%
Activity (Syrian golden hamster [15]): Dose-dependent effect
Activity (Syrian golden hamster [16]): Dose-dependent effect
Activity (Syrian golden hamster [17]): 14.3%
Activity (Syrian golden hamster [18]): 30.1%
Activity (Mus musculus [19]): 14.8%
Activity (Mus musculus [20]): 59.4%
Activity (Mus musculus [21]): 44.6%
Activity (Mus musculus [22]): 21.46%
Activity (Mus musculus [23]): 28.2%
Percent increase in HDL-C/cholesterol ratio vs vehicle (Mus musculus [24]): 92.5
bioavailability [25]: 27%
half-life [26]: 19.8 h
Vd [27]: 50.3 L/kg
AUC (Rattus norvegicus): 1798.22 ng·h/mL
Activity (Mus musculus [28]): 39.1%
